Converted amounts (≈) assume the structure as drawn. The source made the active and inactive calls. The calls are words filed in the database; no cut-off is given here.
Tests used:
Assay type in all cases: functional
Staphylococcus aureus [1] = assay: Antibacterial activity against Staphylococcus aureus ATCC 29213 at 10 ug by disc diffusion method; details: for zone of inhibition at 10 µg/disc: read-out: IZ
[2] = system: Stenotrophomonas maltophilia; assay: Antibacterial activity against multidrug-resistant Stenotrophomonas maltophilia D457R at 10 ug by disc diffusion method; details: for zone of inhibition at 10 µg/disc: read-out: IZ
[3] = system: Stenotrophomonas maltophilia; assay: Antibacterial activity against multidrug-resistant Stenotrophomonas maltophilia D457R after 24 hrs by broth microdilution method
Method in brief: (§1)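 MIC (lowest concentration preventing growth) determined per CLSI specifications, with fosfomycin, ceftriaxone, ciprofloxacin and chloramphenicol run as reference drugs; S. aureus ATCC 29213 used as quality-control strain.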

Escherichia coli [4] = assay: Antibacterial activity against ESBL-producing Escherichia coli BW55 at 10 ug by disc diffusion method; details: for zone of inhibition at 10 µg/disc: read-out: IZ
Escherichia coli [5] = assay: Antibacterial activity against multidrug-resistant Escherichia coli BW54 at 10 ug by disc diffusion method; details: for zone of inhibition at 10 µg/disc: read-out: IZ
Pseudomonas aeruginosa [6] = assay: Bactericidal activity against multidrug-resistant Pseudomonas aeruginosa PAO1 after 24 hrs by CFU counting assay; details: PAO1, 24 h
Method in brief: (§2)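 MBC (lowest concentration killing the pathogen) determined per CLSI specifications, with fosfomycin, ceftriaxone, ciprofloxacin and chloramphenicol run as reference drugs; S. aureus ATCC 29213 used as quality-control strain.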

Escherichia coli [7] = assay: Bactericidal activity against multidrug-resistant Escherichia coli BW54 after 24 hrs by CFU counting assay; details: BW54, 24 h; method in brief: as §2
Staphylococcus aureus [8] = assay: Bactericidal activity against methicillin-resistant Staphylococcus aureus BW61 after 24 hrs by CFU counting assay; details: BW61, 24 h; method in brief: as §2
Staphylococcus aureus [9] = assay: Antibacterial activity against methicillin-resistant Staphylococcus aureus BW61 after 24 hrs by broth microdilution method; details: BW61, 24 h; method in brief: as §1
Escherichia coli [10] = assay: Antibacterial activity against ESBL-producing Escherichia coli BW55 after 24 hrs by broth microdilution method; details: BW55, 24 h; method in brief: as §1
Escherichia coli [11] = assay: Bactericidal activity against ESBL-producing Escherichia coli BW55 after 24 hrs by CFU counting assay; details: BW55, 24 h; method in brief: as §2
Bacillus cereus [12] = assay: Antibacterial activity against Bacillus cereus ATCC 11778 at 10 ug by disc diffusion method; details: for zone of inhibition at 10 µg/disc: read-out: IZ
[13] = system: Acinetobacter haemolyticus; assay: Antibacterial activity against vancomycin-resistant Acinetobacter haemolyticus BW62 at 10 ug by disc diffusion method; details: for zone of inhibition at 10 µg/disc: read-out: IZ
Escherichia coli [14] = assay: Antibacterial activity against multidrug-resistant Escherichia coli BW54 after 24 hrs by broth microdilution method; details: BW54, 24 h; method in brief: as §1
Bacillus cereus [15] = assay: Antibacterial activity against Bacillus cereus ATCC 11778 after 24 hrs by broth microdilution method; details: ATCC 11778, 24 h; method in brief: as §1
Staphylococcus aureus [16] = assay: Antibacterial activity against Staphylococcus aureus ATCC 29213 after 24 hrs by broth microdilution method; details: ATCC 29213, 24 h; method in brief: as §1
Bacillus cereus [17] = assay: Bactericidal activity against Bacillus cereus ATCC 11778 after 24 hrs by CFU counting assay; details: ATCC 11778, 24 h; method in brief: as §2
Pseudomonas aeruginosa [18] = assay: Antibacterial activity against multidrug-resistant Pseudomonas aeruginosa PAO1 at 10 ug by disc diffusion method; details: for zone of inhibition at 10 µg/disc: read-out: IZ
[19] = system: Acinetobacter haemolyticus; assay: Antibacterial activity against vancomycin-resistant Acinetobacter haemolyticus BW62 after 24 hrs by broth microdilution method; details: BW62, 24 h; method in brief: as §1
Pseudomonas aeruginosa [20] = assay: Antibacterial activity against multidrug-resistant Pseudomonas aeruginosa PAO1 after 24 hrs by broth microdilution method; details: PAO1, 24 h; method in brief: as §1
[21] = system: Acinetobacter haemolyticus; assay: Bactericidal activity against vancomycin-resistant Acinetobacter haemolyticus BW62 after 24 hrs by CFU counting assay; details: BW62, 24 h; method in brief: as §2
[22] = system: Stenotrophomonas maltophilia; assay: Bactericidal activity against multidrug-resistant Stenotrophomonas maltophilia D457R after 24 hrs by CFU counting assay; method in brief: as §2
Staphylococcus aureus [23] = assay: Bactericidal activity against Staphylococcus aureus ATCC 29213 after 24 hrs by CFU counting assay; details: ATCC 29213, 24 h; method in brief: as §2

SMILES | Activity [2] | MIC [3] [µg/mL] | Activity (Escherichia coli [5]) | MBC (Pseudomonas aeruginosa [6]) [µg/mL] | MBC (Escherichia coli [7]) [µg/mL] | MBC (Staphylococcus aureus [8]) [µg/mL] | MIC (Staphylococcus aureus [9]) [µg/mL] | MIC (Escherichia coli [10]) [µg/mL] | MBC (Escherichia coli [11]) [µg/mL] | Activity [13] | MIC (Escherichia coli [14]) [µg/mL] | MIC (Bacillus cereus [15]) [µg/mL] | MIC (Staphylococcus aureus [16]) [µg/mL] | MBC (Bacillus cereus [17]) [µg/mL] | MIC [19] [µg/mL] | MIC (Pseudomonas aeruginosa [20]) [µg/mL] | MBC [21] [µg/mL] | MBC [22] [µg/mL] | MBC (Staphylococcus aureus [23]) [µg/mL] | Activity (Staphylococcus aureus [1]) | other results
O=P(Oc1ccccc1)(Oc1ccccc1)[C@@]1(O)c2ccccc2C[C@@H]1Cl (mixture of isomers) | inactive | 128 | inactive | 256 | 256 | 256 | 256 | 128 | 256 | inactive | 128 | 128 | 256 | 256 | 128 | 128 | 256 | 256 | 256 | – | zone of inhibition at 10 µg/disc (Staphylococcus aureus [1]): 5 mm; zone of inhibition at 10 µg/disc (Escherichia coli [4]): 8 mm; Activity (Bacillus cereus [12]): inactive; zone of inhibition at 10 µg/disc (Pseudomonas aeruginosa [18]): 9 mm
CC1(C)COP(=O)([C@@]2(O)CCC[C@@H]2Cl)OC1 | – | – | inactive | – | – | – | – | – | – | inactive | – | – | – | – | – | – | – | – | – | inactive | zone of inhibition at 10 µg/disc [2]: 6 mm; Activity (Escherichia coli [4]): inactive; Activity (Bacillus cereus [12]): inactive; zone of inhibition at 10 µg/disc (Pseudomonas aeruginosa [18]): 6 mm
O=C(N[C@H](CO)[C@H](O)c1ccc([N+](=O)[O-])cc1)C(Cl)Cl [CHLORAMPHENICOL] | – | 128 (≈ 396 µM) | – | ≥ 256 | ≥ 256 | 128 (≈ 396 µM) | 16 (≈ 49.5 µM) | 8 (≈ 24.8 µM) | 128 (≈ 396 µM) | – | 128 (≈ 396 µM) | 0.5 (≈ 1.55 µM) | 8 (≈ 24.8 µM) | 64 (≈ 198 µM) | 128 (≈ 396 µM) | ≥ 256 | ≥ 256 | ≥ 256 | 64 (≈ 198 µM) | – | –
CC1(C)COP(=O)([C@@](O)(CCl)c2ccc(Cl)cc2)OC1 | inactive | 64 (≈ 189 µM) | inactive | 128 (≈ 377 µM) | 128 (≈ 377 µM) | 128 (≈ 377 µM) | 64 (≈ 189 µM) | 64 (≈ 189 µM) | 128 (≈ 377 µM) | inactive | 64 (≈ 189 µM) | 64 (≈ 189 µM) | 64 (≈ 189 µM) | 128 (≈ 377 µM) | 64 (≈ 189 µM) | 128 (≈ 377 µM) | 128 (≈ 377 µM) | 256 (≈ 755 µM) | 128 (≈ 377 µM) | inactive | zone of inhibition at 10 µg/disc (Escherichia coli [4]): 7 mm; Activity (Bacillus cereus [12]): inactive; Activity (Pseudomonas aeruginosa [18]): inactive
O=C(O)c1cn(C2CC2)c2cc(N3CCNCC3)c(F)cc2c1=O [CIPROFLOXACIN] | – | 4 (≈ 12.1 µM) | – | 4 (≈ 12.1 µM) | 4 (≈ 12.1 µM) | 4 (≈ 12.1 µM) | 4 (≈ 12.1 µM) | – | 1 (≈ 3.02 µM) | – | – | 4 (≈ 12.1 µM) | 4 (≈ 12.1 µM) | 4 (≈ 12.1 µM) | 4 (≈ 12.1 µM) | 4 (≈ 12.1 µM) | 4 (≈ 12.1 µM) | 256 (≈ 773 µM) | 4 (≈ 12.1 µM) | – | –
O=P(Oc1ccccc1)(Oc1ccccc1)[C@](O)(CCl)c1ccccc1 | – | 64 (≈ 165 µM) | – | 64 (≈ 165 µM) | 64 (≈ 165 µM) | 64 (≈ 165 µM) | 64 (≈ 165 µM) | 64 (≈ 165 µM) | 64 (≈ 165 µM) | – | 64 (≈ 165 µM) | 64 (≈ 165 µM) | 64 (≈ 165 µM) | 32 (≈ 82.3 µM) | 64 (≈ 165 µM) | 64 (≈ 165 µM) | 64 (≈ 165 µM) | 64 (≈ 165 µM) | 64 (≈ 165 µM) | inactive | zone of inhibition at 10 µg/disc [2]: 7 mm; zone of inhibition at 10 µg/disc (Escherichia coli [4]): 10 mm; zone of inhibition at 10 µg/disc (Escherichia coli [5]): 9 mm; zone of inhibition at 10 µg/disc (Bacillus cereus [12]): 7 mm; zone of inhibition at 10 µg/disc [13]: 8 mm; zone of inhibition at 10 µg/disc (Pseudomonas aeruginosa [18]): 7 mm
CC1(C)COP(=O)([C@@](O)(CCl)c2ccccc2)OC1 | inactive | – | inactive | – | – | – | – | – | – | inactive | – | – | – | – | – | – | – | – | – | inactive | Activity (Escherichia coli [4]): inactive; zone of inhibition at 10 µg/disc (Bacillus cereus [12]): 7 mm; zone of inhibition at 10 µg/disc (Pseudomonas aeruginosa [18]): 6 mm
CC1(C)COP(=O)([C@@](C)(O)CCl)OC1 | inactive | – | inactive | – | – | – | – | – | – | inactive | – | – | – | – | – | – | – | – | – | inactive | Activity (Escherichia coli [4]): inactive; Activity (Bacillus cereus [12]): inactive; Activity (Pseudomonas aeruginosa [18]): inactive
C[C@H](Cl)[C@](O)(c1ccccc1)P1(=O)OCC(C)(C)CO1 | – | – | inactive | – | – | – | – | – | – | inactive | – | – | – | – | – | – | – | – | – | inactive | zone of inhibition at 10 µg/disc [2]: 7 mm; Activity (Escherichia coli [4]): inactive; Activity (Bacillus cereus [12]): inactive; Activity (Pseudomonas aeruginosa [18]): inactive
CO/N=C(\C(=O)N[C@@H]1C(=O)N2C(C(=O)O)=C(CSc3nc(=O)c(O)nn3C)CS[C@H]12)c1csc(N)n1 [CEFTRIAXONE] | – | 64 (≈ 115 µM) | – | 128 (≈ 231 µM) | 0.5 (≈ 0.902 µM) | 4 (≈ 7.21 µM) | 4 (≈ 7.21 µM) | 32 (≈ 57.7 µM) | 64 (≈ 115 µM) | – | ≤ 0.5 | 32 (≈ 57.7 µM) | 4 (≈ 7.21 µM) | 64 (≈ 115 µM) | 4 (≈ 7.21 µM) | 128 (≈ 231 µM) | 4 (≈ 7.21 µM) | 128 (≈ 231 µM) | 4 (≈ 7.21 µM) | – | –
C[C@](O)(CCl)P(=O)(Oc1ccccc1)Oc1ccccc1 | inactive | 128 (≈ 392 µM) | – | 256 (≈ 784 µM) | ≥ 256 | 256 (≈ 784 µM) | 128 (≈ 392 µM) | 64 (≈ 196 µM) | 256 (≈ 784 µM) | – | 128 (≈ 392 µM) | 64 (≈ 196 µM) | 128 (≈ 392 µM) | 128 (≈ 392 µM) | 64 (≈ 196 µM) | 64 (≈ 196 µM) | ≥ 256 | ≥ 256 | ≥ 256 | – | zone of inhibition at 10 µg/disc (Staphylococcus aureus [1]): 9 mm; zone of inhibition at 10 µg/disc (Escherichia coli [4]): 7 mm; zone of inhibition at 10 µg/disc (Escherichia coli [5]): 8 mm; zone of inhibition at 10 µg/disc (Bacillus cereus [12]): 12 mm; zone of inhibition at 10 µg/disc [13]: 8 mm; zone of inhibition at 10 µg/disc (Pseudomonas aeruginosa [18]): 7 mm
C[C@@H]1O[C@@H]1P(=O)(O)O [FOSFOMYCIN] | – | 256 (≈ 1850 µM) | – | 64 (≈ 464 µM) | 32 (≈ 232 µM) | 32 (≈ 232 µM) | 64 (≈ 464 µM) | 32 (≈ 232 µM) | 128 (≈ 927 µM) | – | 32 (≈ 232 µM) | 32 (≈ 232 µM) | 8 (≈ 57.9 µM) | 32 (≈ 232 µM) | 128 (≈ 927 µM) | 64 (≈ 464 µM) | 128 (≈ 927 µM) | 256 (≈ 1850 µM) | 64 (≈ 464 µM) | – | –

Source: ChEMBL document CHEMBL3098034, “Synthesis and biological evaluation of α-hydroxyalkylphosphonates as new antimicrobial agents” (Bioorg Med Chem Lett, 2014)
